Reference: ChEMBL document CHEMBL1255192, “3-alkylthio-1,2,4-triazine dimers with potent antimalarial activity” (Bioorg Med Chem Lett, 2010)
Values after ≈ are worked out from the molar mass of the structure shown.

What was measured:
[1] = Distribution coefficient log D of the compound at pH 3; type: physicochemical; conditions: octanol/water
Outline: (§1)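 Log D at each pH was estimated by a chromatographic method.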

[2] = Distribution coefficient log D of the compound at pH 7.4; type: physicochemical; conditions: octanol/water; outline: as §1
HEK293 = experiment: Cytotoxicity against HEK293 cells; type: cell-based; conditions: Homo sapiens
Outline: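 HEK 293 cell toxicity assay, with puromycin as the control. Read-out is EC50.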

[3] = Solubility of the compound at pH 6.5; type: physicochemical; conditions: buffer
[4] = Solubility of the compound at pH 2; type: physicochemical; conditions: buffer
[5] = Intrinsic clearance in human liver microsomes; type: ADME, Microsome
Outline: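 Compound was incubated with human liver microsomes. Parent loss and metabolites were followed by LCMS. Concentration versus time was fitted to exponential decay to get the first-order depletion rate constant, which gave in vitro CLint and a predicted hepatic extraction ratio.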

Plasmodium falciparum [6] = experiment: Antimalarial activity against Plasmodium falciparum 3D7 infected in human erythrocyte; type: functional, organism-based
Outline: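 Asexual erythrocytic-stage culture of the P. falciparum 3D7 strain, with chloroquine as the reference control. Read-out is EC50.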

Plasmodium falciparum [7] = experiment: Antimalarial activity against Plasmodium falciparum Dd2 infected in human erythrocyte; type: functional, organism-based
Outline: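 Chloroquine-resistant P. falciparum Dd2 grown at the erythrocytic stage, with chloroquine as the control. EC50 was determined.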

L6 = experiment: Cytotoxicity against rat L6 cells; type: cell-based

SMILES	EC50 (HEK293) [µM]	EC50 (Plasmodium falciparum [6]) [µM]	also measured
CSc1nncc(-c2cnnc(SC)n2)n1	68		logD [1]: 2.4; logD [2]: 2.4; solubility [3]: 14.5 µM (≈ 3.66 µg/mL); solubility [4]: 15.3 µM (≈ 3.86 µg/mL)
CCSc1nncc(-c2cnnc(SCC)n2)n1	84		
CCCSc1nncc(-c2cnnc(SCCC)n2)n1	> 115		
CSc1nncc(-c2cnnc(OCCN(C)C)n2)n1	24		
CCc1nncc(-c2cnnc(CC)n2)n1		1.6	microsomal CLint [5]: 11.7 µL/min/mg; logD [1]: 1.6; logD [2]: 1.6; solubility [3]: 311 µM (≈ 67.3 µg/mL); solubility [4]: 426 µM (≈ 92.1 µg/mL)
COc1nncc(-c2cnnc(OC)n2)n1	36		
CCCCSc1nncc(-c2cnnc(SCCCC)n2)n1	> 115		
CN(C)CCSc1nncc(-c2cnnc(SCCN(C)C)n2)n1	25	0.47	EC50 (Plasmodium falciparum [7]): 0.62 µM
CCN(CC)CCSc1nncc(-c2cnnc(SC)n2)n1	9	0.023	EC50 (Plasmodium falciparum [7]): 0.012 µM
CCN(CC)CCSc1nncc(-c2cnnc(SCCN(CC)CC)n2)n1	16	0.44	EC50 (Plasmodium falciparum [7]): 0.79 µM
COc1nncc(-c2cnnc(SC)n2)n1	18		EC50 (L6): 33 µM
